{"source": "paper PMC4938124", "about": "(Biochemistry, 2015)", "key": {"hIYD": {"molecular_target": "hIYD", "details": "estimate, limited by solubility; cited from earlier work"}, "IYD": {"test_system": "IYD", "details": "cited from earlier work"}, "hIYD·flox": {"molecular_target": "T1, hIYD·flox (Homo sapiens, UniProt Q6PHW0)", "T1 sequence (Q6PHW0 32-289)": "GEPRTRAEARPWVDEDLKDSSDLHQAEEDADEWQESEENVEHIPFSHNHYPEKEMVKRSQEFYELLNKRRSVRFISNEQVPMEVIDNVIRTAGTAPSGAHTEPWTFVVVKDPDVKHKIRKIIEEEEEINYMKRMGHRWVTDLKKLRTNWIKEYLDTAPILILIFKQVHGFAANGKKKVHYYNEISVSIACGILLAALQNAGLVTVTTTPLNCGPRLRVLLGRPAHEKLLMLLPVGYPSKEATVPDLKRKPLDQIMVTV", "test": "Stopped-flow kinetics of halotyrosine binding to hIYD·flox", "details": "relative to Cl-, Br- and I-Tyr", "in_short": "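hIYD (residues 1–31 removed, SUMO fusion, SUMO cleaved) in 500 mM NaCl, 10% glycerol, 1 mM DTT, 50 mM sodium phosphate pH 7.4, 25 °C. Stopped-flow mixing of equal volumes under air: hIYD·flox 2 μM final with halotyrosine 5–50 μM final. Flavin fluorescence quench (λex 450 nm, λem >530 nm) followed 1 ms–1 s, fit single-exponential. kon from least-squares fit of kobs versus ligand concentration.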"}, "hIYD·flhq [1]": {"molecular_target": "T2, hIYD·flhq (Homo sapiens, UniProt Q6PHW0)", "T2 sequence (Q6PHW0 32-289)": "T1 sequence (Q6PHW0 32-289)", "test": "Stopped-flow single-turnover oxidation of hIYD·flhq by halotyrosines", "type": "biochemical", "details": "set by detection threshold of the stopped-flow instrument", "in_short": "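Anaerobic stopped-flow at 25 °C, pH 7.4 phosphate/NaCl/glycerol/DTT buffer. Dithionite-reduced hIYD·flhq was mixed 1:1 with argon-sparged halotyrosine. At 8 μM enzyme, I-Tyr was 20–200 μM and A446 was followed from 10 ms to beyond 7 s with single-exponential fits. At 5 μM enzyme, substrate was 200 μM, with diode-array spectra from 4 ms plus A360 traces fit single- or double-exponential. Spectra were globally analysed.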"}, "hIYD·flhq [2]": {"molecular_target": "T2, hIYD·flhq", "test": "Stopped-flow oxidation of hIYD·flhq by oxygen", "type": "biochemical", "details": "A446, 25 °C, pH 7.4, oxygen 60–610 μM", "in_short": "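hIYD·flhq, made by stoichiometric dithionite titration under anaerobic conditions, 5 μM final, in 500 mM NaCl, 10% glycerol, 1 mM DTT, 50 mM sodium phosphate pH 7.4, 25 °C. Stopped-flow mix with equal volume of same buffer equilibrated with air or 10/50/100% O2 (oxygen solutions 60–610 μM). A446 traces single-exponential; diode-array spectra 4 ms–7 s. kox from linear fit of kobs versus [O2]; three independent measurements averaged.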"}}}
{"molecule": "N[C@@H](Cc1ccc(O)cc1)C(=O)O", "note": "[Tyr, tyrosine]", "values": [{"measurement": "Kd", "setting": "hIYD", "value": "> 1", "unit": "mM"}]}
{"molecule": "N[C@@H](Cc1ccc(O)c(F)c1)C(=O)O", "note": "[F-Tyr]", "values": [{"measurement": "dehalogenation by IYD", "setting": "IYD", "value": "inert"}, {"measurement": "binding rate (kon) slower than the other halotyrosines", "setting": "hIYD·flox", "value": "approximately 5 fold"}, {"measurement": "binding rate (kon) slower than the other halotyrosines", "setting": "hIYD·flox; listed as fluorotyrosine", "value": 5, "unit": "fold"}, {"measurement": "oxidation of flhq slower than that with I-Tyr", "setting": "hIYD·flhq [1]", "value": "at least 160 fold"}]}
{"molecule": "O=O", "note": "[oxygen]", "values": [{"measurement": "kox, second-order rate constant for reaction between hIYD·flhq and oxygen", "setting": "hIYD·flhq [2]", "value": "(9.3 ± 0.3) × 10^3 M^–1 s^–1"}]}
